Values after ≈ are worked out from the molar mass of the structure shown.
Tests used:
[1] = target: T1, C-X-C chemokine receptor type 3 (Homo sapiens) (UniProt P49682); experiment: Antagonist activity at human CXCR3 expressed in CHO cells by [35S]GTP-gamma-S binding assay at 10 uM; type: functional, cell-based
T1 sequence (whole entry): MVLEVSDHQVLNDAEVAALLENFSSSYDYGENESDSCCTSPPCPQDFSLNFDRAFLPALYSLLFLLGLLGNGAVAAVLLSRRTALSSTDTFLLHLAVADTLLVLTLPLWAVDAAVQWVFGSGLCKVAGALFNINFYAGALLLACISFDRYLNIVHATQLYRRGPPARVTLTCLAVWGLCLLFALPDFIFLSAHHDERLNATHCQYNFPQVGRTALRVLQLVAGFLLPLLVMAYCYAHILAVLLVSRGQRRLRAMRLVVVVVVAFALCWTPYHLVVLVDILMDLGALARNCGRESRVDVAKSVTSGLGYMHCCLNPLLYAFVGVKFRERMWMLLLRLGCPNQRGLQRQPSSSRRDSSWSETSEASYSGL

[2] = Aqueous solubility at pH 6.5; type: physicochemical
[3] = target: T2, C-X-C chemokine receptor type 3 (Homo sapiens, UniProt P49682); experiment: Antagonist activity at human CXCR3 expressed in CHO cells by [35S]GTP-gamma-S binding assay; type: functional, cell-based
T2 sequence (P49682 whole entry): T1 sequence (whole entry)

[4] = Distribution coefficient, log D of the compound; type: physicochemical; conditions: octanol/water
[5] = Clearance in mouse liver microsomes at 0.5 uM; type: ADME, Microsome
How it was run: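 Clearance determined in mouse liver microsomes with compound at 0.5 µM.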

[6] = target: T3, C-X-C chemokine receptor type 3 (Mus musculus, UniProt O88410); experiment: Antagonist activity at mouse CXCR3 by [35S]GTP-gamma-S binding assay; type: functional
T3 sequence (O88410 whole entry): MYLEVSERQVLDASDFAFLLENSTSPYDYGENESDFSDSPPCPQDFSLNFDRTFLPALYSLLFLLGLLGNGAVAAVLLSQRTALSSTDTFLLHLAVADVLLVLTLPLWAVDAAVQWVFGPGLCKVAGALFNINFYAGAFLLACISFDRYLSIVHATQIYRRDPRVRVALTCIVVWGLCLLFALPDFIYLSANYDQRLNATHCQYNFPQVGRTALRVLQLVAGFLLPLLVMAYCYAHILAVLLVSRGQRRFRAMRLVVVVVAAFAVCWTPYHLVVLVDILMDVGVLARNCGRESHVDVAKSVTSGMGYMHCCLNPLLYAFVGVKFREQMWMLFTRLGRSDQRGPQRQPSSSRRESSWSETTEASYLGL

Cytochrome P450 2D6 = Cytochrome P450 2D6 (Homo sapiens, UniProt P10635); experiment: Inhibition at human CYP2D6; type: ADME
[7] = Clearance in mouse at 1 mg/kg, iv; type: ADME, organism-based; parameters: dose 1 mg/kg, route intravenous; conditions: in vivo
How it was run: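 Mice given 1 mg/kg intravenously; clearance determined.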

Sequence of Cytochrome P450 2D6 (P10635 whole entry): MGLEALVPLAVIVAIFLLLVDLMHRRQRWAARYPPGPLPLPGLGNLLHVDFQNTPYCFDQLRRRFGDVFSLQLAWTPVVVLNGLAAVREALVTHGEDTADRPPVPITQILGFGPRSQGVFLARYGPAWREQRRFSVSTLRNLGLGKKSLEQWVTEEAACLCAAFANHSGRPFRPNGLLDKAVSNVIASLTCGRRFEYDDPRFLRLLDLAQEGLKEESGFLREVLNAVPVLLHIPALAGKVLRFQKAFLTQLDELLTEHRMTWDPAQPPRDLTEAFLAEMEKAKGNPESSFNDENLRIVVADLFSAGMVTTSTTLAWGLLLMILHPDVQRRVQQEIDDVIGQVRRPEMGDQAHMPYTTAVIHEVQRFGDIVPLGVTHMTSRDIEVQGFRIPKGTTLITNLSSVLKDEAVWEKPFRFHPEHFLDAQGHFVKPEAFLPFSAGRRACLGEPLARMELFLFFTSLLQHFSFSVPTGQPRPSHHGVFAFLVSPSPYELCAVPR

SMILES | Ki [3] | also measured
CC1(C)[C@H]2CC=C(CN3CCC(NC(=O)Nc4cccc(CN5CCOCC5)c4)CC3)[C@@H]1C2 |  | Intrinsic activity [1]: < 50%
CC1(C)[C@H]2CC=C(CN3CCC(NC(=O)Nc4cccc(C(=O)O)c4)CC3)[C@@H]1C2 |  | Intrinsic activity [1]: < 50%
CC1(C)[C@H]2CC=C(CN3CCC(NC(=O)Nc4cccc(CO)c4)CC3)[C@@H]1C2 |  | Intrinsic activity [1]: < 50%
CC1(C)[C@H]2CC=C(CN3CCC(NC(=O)Nc4cc(F)cc(OC5CCOC5)c4)CC3)[C@@H]1C2 (stereo not given in full) | 83 nM | solubility [2]: 874 µg/mL (≈ 1910 µM); logD [4]: 3; microsomal CLint at 0.5 µM [5]: 97 µL/min/mg
COc1cccc(NC(=O)NC2CCN(CC3=CC[C@H]4C[C@@H]3C4(C)C)CC2)c1 | 429 nM | 
O=C(Nc1cc(C(F)(F)F)cc(C(F)(F)F)c1)NC1CCN(C/C2=C/CCCCCC2)CC1 | 36 nM | 
O=C(Nc1ccc2ccccc2c1)NC1CCN(CC23C=CC(CC2)C3)CC1 (stereo not given) |  | Intrinsic activity [1]: < 50%
CC1(C)[C@H]2CC=C(CN3CCC(NC(=O)Nc4cc(C(F)(F)F)ccc4F)CC3)[C@@H]1C2 | 229 nM | 
N#Cc1ccc(NC(=O)NC2CCN(C/C3=C/CCCCCC3)CC2)cc1 |  | Intrinsic activity [1]: < 50%
O=C(Nc1cccc(C(F)(F)F)c1)NC1CCN(C/C2=C/CCCCCC2)CC1 | 88 nM | 
COc1cccc(-c2ccc(NC(=O)NC3CCN(CC4=CC[C@H]5C[C@@H]4C5(C)C)CC3)s2)c1 | 29 nM | 
CC1(C)[C@H]2CC=C(CN3CCC(NC(=O)Nc4ccccc4)CC3)[C@@H]1C2 | 2000 nM | 
O=C(Nc1cccc(OC(F)(F)F)c1)NC1CCN(C/C2=C/CCCCCC2)CC1 | 104 nM | 
CC1(C)[C@H]2CC=C(CN3CCC(NC(=O)Nc4ccc(-c5ccccc5Cl)s4)CC3)[C@@H]1C2 | 46 nM | 
O=C(Nc1ccc(Oc2ccccc2)cc1)NC1CCN(C/C2=C/CCCCCC2)CC1 | 306 nM | 
N#Cc1cccc(NC(=O)NC2CCN(C/C3=C/CCCCCC3)CC2)c1 |  | Intrinsic activity [1]: < 50%
CC1(C)[C@H]2CC=C(CN3CCC(NC(=O)Nc4cc(F)cc(F)c4)CC3)[C@@H]1C2 | 171 nM | 

SMILES | Ki [3] | also measured
CC(=O)c1cccc(NC(=O)NC2CCN(C/C3=C/CCCCCC3)CC2)c1 | 637 nM | 
O=C(Nc1ccc2ccccc2c1)NC1CCN(CCc2ccccc2)CC1 | 1300 nM | 
O=C(Nc1ccsc1)NC1CCN(C/C2=C/CCCCCC2)CC1 |  | Intrinsic activity [1]: < 50%
CC1(C)C2CC=C(CCN3CCC(NC(=O)Nc4ccc5ccccc5c4)CC3)C1C2 (stereo not given) | 290 nM | 
O=C(Nc1cccc2ccccc12)NC1CCN(C/C2=C/CCCCCC2)CC1 |  | Intrinsic activity [1]: < 50%
CC1(C)[C@H]2CC=C(CN3CCC(NC(=O)Nc4ccc(-c5ccccc5)s4)CC3)[C@@H]1C2 | 191 nM | 
O=C(Nc1ccc2ccccc2c1)NC1CCN(CCCc2ccccc2)CC1 | 2200 nM | 
CC1(C)[C@H]2CC=C(CN3CCC(NC(=O)Nc4cncc(Br)c4)CC3)[C@@H]1C2 | 171 nM | 
CC1(C)[C@H]2CC=C(CN3CCC(NC(=O)Nc4cc(F)cc(C(F)(F)F)c4)CC3)[C@@H]1C2 | 16 nM | 
COC(=O)c1cccc(NC(=O)NC2CCN(CC3=CC[C@H]4C[C@@H]3C4(C)C)CC2)c1 | 376 nM | 
CC1(C)[C@H]2CC=C(CN3CCC(NC(=O)Nc4cccc(OC5CCOC5)c4)CC3)[C@@H]1C2 (stereo not given in full) | 141 nM | clearance [7]: 222 mL/min/kg; solubility [2]: 927 µg/mL (≈ 2110 µM); logD [4]: 3.87; microsomal CLint at 0.5 µM [5]: 287 µL/min/mg
O=C(Nc1cc(F)cc(C(F)(F)F)c1)NC1CCN(C/C2=C/CCCCCC2)CC1 | 47 nM | 
CC1(C)[C@H]2CC=C(CN3CCC(NC(=O)Nc4ccc(F)c(C(F)(F)F)c4)CC3)[C@@H]1C2 | 81 nM | 
CC1(C)[C@H]2CC=C(CN3CCC(NC(=O)Nc4ccc(OC(F)(F)F)cc4)CC3)[C@@H]1C2 | 175 nM | 
O=C(Nc1ccc(-c2ccccc2)s1)NC1CCN(C/C2=C/CCCCCC2)CC1 | 108 nM | 
O=C(Nc1cccc(Cl)c1)NC1CCN(C/C2=C/CCCCCC2)CC1 | 201 nM | 

Further lines, with some results ahead:

Ki [3] | SMILES | also measured
1040 nM | CC(C)(C)c1ccc(NC(=O)NC2CCN(C/C3=C/CCCCCC3)CC2)cc1 | 
191 nM | CC1(C)[C@H]2CC=C(CN3CCC(NC(=O)Nc4cccc(OC5CCOCC5)c4)CC3)[C@@H]1C2 | 
258 nM | CC(=O)c1cccc(NC(=O)NC2CCN(CC3=CC[C@H]4C[C@@H]3C4(C)C)CC2)c1 | 
107 nM | CC1(C)[C@H]2CC=C(CN3CCC(NC(=O)Nc4cncc(-c5ccsc5)c4)CC3)[C@@H]1C2 | 
110 nM | O=C(Nc1ccc2ccccc2c1)NC1CCN(C/C2=C/CCCCCC2)CC1 | solubility [2]: 1 µg/mL (≈ 2.55 µM); Ki [6]: 400 nM; Ki (Cytochrome P450 2D6): 600 nM; logD [4]: 4.95
28 nM | CC1(C)[C@H]2CC=C(C[N+]3(C)CCC(NC(=O)Nc4cc(F)cc(C(F)(F)F)c4)CC3)[C@@H]1C2.[I-] (stereo not given in full) | clearance [7]: 34.5 mL/min/kg; solubility [2]: 55 µg/mL; logD [4]: 2.35; microsomal CLint at 0.5 µM [5]: 66 µL/min/mg
73 nM | CC1(C)[C@H]2CC=C(CN3CCC(NC(=O)Nc4cc(C(F)(F)F)cc(C(F)(F)F)c4)CC3)[C@@H]1C2 | 
31 nM | CC1(C)[C@H]2CC=C(CN3CCC(NC(=O)Nc4cccc(OC(F)(F)F)c4)CC3)[C@@H]1C2 | 
41 nM | O=C(Nc1cc(Cl)cc(Cl)c1)NC1CCN(C/C2=C/CCCCCC2)CC1 | 
39 nM | CC1(C)[C@H]2CC=C(CN3CCC(NC(=O)Nc4ccc(-c5ccc(C(F)(F)F)cc5)s4)CC3)[C@@H]1C2 | 
70 nM | CC1(C)[C@H]2CC=C(CN3CCC(NC(=O)Nc4cncc(-c5cccs5)c4)CC3)[C@@H]1C2 | clearance [7]: 112 mL/min/kg; solubility [2]: 4 µg/mL (≈ 9.16 µM); logD [4]: 3.47; microsomal CLint at 0.5 µM [5]: 324 µL/min/mg
3400 nM | O=C(Nc1cc(Cl)nc(Cl)c1)NC1CCN(C/C2=C/CCCCCC2)CC1 | 
660 nM | COC(=O)c1cccc(NC(=O)NC2CCN(C/C3=C/CCCCCC3)CC2)c1 | 

Reference: ChEMBL document CHEMBL1143784, “Identification and structure-activity relationships of 1-aryl-3-piperidin-4-yl-urea derivatives as CXCR3 receptor antagonists” (Bioorg Med Chem Lett, 2007)
